Screening data: PubChem BioAssay, Broad Institute
Only some compounds are listed: those with a hit (about 2.5% of all), similar ones and a draw of the others.
S100A4 MyoIIA: inhibitors of human S100A4 binding to myosin IIA peptide; 360,000 compounds, 0.14% hits; AID 652163; S100A4/TAMRA-MyoIIA peptide fluorescence polarization; inhibition, % at 10.7 µM;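 active means mean inhibition of at least 70% across replicates, with every replicate also reaching that level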
Target sequence (P26447 whole entry, looked up): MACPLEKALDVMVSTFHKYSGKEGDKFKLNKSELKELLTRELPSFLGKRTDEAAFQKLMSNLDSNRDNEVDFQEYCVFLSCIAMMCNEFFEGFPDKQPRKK
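Compound dosing: one dose per compound; test system: human S100A4 monomer with TAMRA-labelled myosin IIA peptide; probe or stimulus: TAMRA-labelled myosin IIA heavy-chain peptide probe, 5 nM; medium: HEPES buffer with Ca2+, pH 7.2; schedule: 5 min incubation before reading; benchmarks: neutral control DMSO, positive control TFP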
miR-122 sensor: inhibitors of miR-122 in Huh7 cells; Huh7 miR-122 Renilla luciferase sensor, 48 h; neutral wells = 0, positive control = 100; activation (reporter increase), % at 12.5 µM; 340,000 compounds, 0.3% hits;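 active means mean replicate activation score at least 90 and every replicate individually at or above 90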;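 further: higher luciferase means less miR-122 activity so hits act as miR-122 inhibitors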
SIRT5 inh: blocks human SIRT5 desuccinylation of peptide | Purified SirT5, succinyl-peptide AMC, trypsin-coupled fluorescence | AID 652115 | 330,000 compounds, 1.1% hits | Q9NXA8 | inhibition, % at 15 µM; in the data active means inhibition above about 15%
Target sequence (Q9NXA8 whole entry, looked up): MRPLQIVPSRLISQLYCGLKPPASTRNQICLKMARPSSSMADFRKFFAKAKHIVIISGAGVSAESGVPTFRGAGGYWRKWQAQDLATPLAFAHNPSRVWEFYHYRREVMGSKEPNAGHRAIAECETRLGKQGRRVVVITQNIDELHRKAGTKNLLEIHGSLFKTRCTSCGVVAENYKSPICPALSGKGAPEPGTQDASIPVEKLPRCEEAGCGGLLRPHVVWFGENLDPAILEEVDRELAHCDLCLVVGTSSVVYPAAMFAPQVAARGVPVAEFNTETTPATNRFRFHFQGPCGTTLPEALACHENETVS
FGF22 binding: binders of recombinant human FGF22 by thermal shift; 340,000 compounds, 1.5% hits; Q9HCT0; SYPRO orange fluorescence; percent of sucrose octasulfate shift, DMSO zero; activity (Tm shift, normalised), % at 9.99 µM; AID 651658;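 active means mean Tm shift, scaled 0 neutral to 100 positive control, at about 1.3% or above, every replicate too, limit read from the data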
Target sequence (Q9HCT0 whole entry, looked up): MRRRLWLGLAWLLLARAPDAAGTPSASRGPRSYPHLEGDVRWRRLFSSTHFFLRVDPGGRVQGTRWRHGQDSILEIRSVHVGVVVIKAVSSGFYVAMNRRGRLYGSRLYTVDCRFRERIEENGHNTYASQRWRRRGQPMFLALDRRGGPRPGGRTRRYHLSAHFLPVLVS
E-selectin induc: E-selectin induction on HUVECs; P16581; HUVEC E-selectin immunofluorescence imaging; normalized: neutral wells 0, TNF-alpha wells 100; activation, % at 7.58 µM; AID 686992; 260,000 compounds, 0.37% hits;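 active means mean E-selectin-positive cell signal at least 10% of the positive control, reached in at least 60% of replicates, without over 20% cell loss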
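Material: HUVEC primary endothelial cells; Amount: 3,000 cells per well; Dosing: single concentration; Medium: EGM-2 growth medium on 0.1% gelatin-coated wells; Read-out basis: percent E-selectin-positive cells; Signal: immunofluorescence imaging; Control set: TNF-alpha, DMSO.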
The depositor's hits bear a star; / = no result given; ! = repeats disagree; [ ] = another dose, or the depositor's remark.

SMILES | S100A4 MyoIIA | miR-122 sensor | SIRT5 inh | FGF22 binding | E-selectin induc
C[C@@H]1CCCCO[C@@H](CN(C)C(=O)CCC(F)(F)F)[C@@H](C)CN([C@H](C)CO)C(=O)c2cc(NS(=O)(=O)c3cn(C)cn3)ccc2O1 | -5 | 0[16.7 µM] | -2 | 0 | 0
O=c1sc2ccccc2n1Cc1ccccc1 | 0 | -5 | 2 | 0 | /
FC(F)(F)c1nnc2ccc(Cl)nn12 | 0 | / | 1 | 0 | 4
CCCC#Cc1ccc2c(c1)[C@@H]1[C@@H](CCN1S(=O)(=O)c1ccccc1OC)[C@@H](CO)N2 | -35 | / | / | / | 0
COc1cccc(NC(=O)N(C)C[C@@H]2Oc3ncc(/C=C/c4ccccc4)cc3C(=O)N([C@H](C)CO)C[C@H]2C)c1 | 5 | -5[16.7 µM] | -9 | 0 | 0
COC(=O)c1ccc(NC(=S)NCCCn2ccnc2)cc1 | 7 | 22 | 20* | 0 | /
NC(=O)c1sc(=S)n2c1[nH]c(=O)c1sccc12 | 23 | -5 | 10 | 47* | 0
C[C@H]1CN([C@@H](C)CO)C(=O)c2cc(NC(=O)CCCN(C)C)ccc2O[C@H]1CN(C)Cc1ccc(-c2ccccc2)cc1 | 0 | -4[16.7 µM] | -1 | 0 | -5
Cc1cc(C)nc(N2CCC(C(=O)NCCc3ccc(F)cc3)CC2)n1 | -1 | 2 | -2 | / | /
C[C@@H](NC(=O)C[C@@H]1CC[C@H]2[C@@H](COC[C@H](O)CN2C(=O)Nc2cccc(Cl)c2)O1)c1ccccc1 | -7 | 2[16.7 µM] | 2 | 0 | 0
Cc1cc2nc(N3C(=O)CNC3=S)sc2cc1C | 3 | 8 | 2 | 43* | 2
CCCC(=O)NNC(=O)Nc1ccccc1 | 3 | -23 | -3 | 0 | /
C[C@@H]1CN([C@@H](C)CO)C(=O)c2cc(-c3ccc(C#N)cc3)cnc2O[C@@H]1CN(C)CC1CCOCC1 | 4 | -6[16.7 µM] | 38* | 0 | 0
Cc1ccsc1-c1nc(CN2CCN(C)C(=O)[C@@H]2C)c(C)o1 | -3 | / | 1 | 0 | /
CCCN(Cc1nnc(-c2ccccc2Cl)o1)C(=O)c1cc(S(=O)(=O)N2CCOCC2)ccc1F | 4 | -4 | 15* | 0 | /
CS(=O)(=O)Nc1ccc2c(c1)[C@@H]1C[C@@H](CC(=O)N3CCCCC3)O[C@H](CO)[C@@H]1O2 | / | 1[16.7 µM] | / | 0 | 0
O=C(Nc1cc(F)ccc1F)N1CC(=O)N2[C@@H](CO)[C@H](c3ccc(C#CC4CCCCC4)cc3)[C@@H]2C1 | 0 | / | 18* | 0 | -1
COc1ccc(NC(=O)N(C)C[C@@H]2Oc3ccc(NC(=O)NC4CCCCC4)cc3CC(=O)N([C@@H](C)CO)C[C@H]2C)cc1 | 4 | 6[16.7 µM] | 7 | 0 | -3
C[C@H]1CN([C@@H](C)CO)S(=O)(=O)c2ccc(C#Cc3ccncc3)cc2O[C@H]1CN(C)S(=O)(=O)c1ccc(F)cc1 | 8 | -5[16.7 µM] | 7 | 0 | /
COc1ccc(Br)cc1/C=C/C(=O)NCC(=O)O | 2 | -3 | -1 | 44* | 3
CC(=O)Cc1nsc(NC(=O)c2ccc(-c3cccc(Cl)c3)o2)n1 | 7 | -15 | 1 | 1.4* | /
O=C(Cc1cccnc1)N1CC2(C1)[C@H](c1ccccc1)[C@H](CO)N2C(=O)C1CCCCC1 | 15 | / | 7 | 0 | 0
CCCCCCCCNc1ncnc2[nH]ncc12 | -1 | -5 | 2 | 0 | 0
Cc1ccc(S(=O)(=O)N2C[C@H]3C(=O)C[C@@H](c4ccccc4F)N(S(=O)(=O)c4ccc(C)cc4)[C@H]3C[C@H]2c2cccc3ccccc23)cc1 | -1 | 22 | / | 43* | 0
O=S(=O)(c1ccc2ccccc2c1)N1CCN(Cc2cccc(OCCO)c2)CC1 | 1 | / | / | 0 | /
SMILES | S100A4 MyoIIA | miR-122 sensor | SIRT5 inh | FGF22 binding | E-selectin induc
Cc1ccc(NC(=O)CNCC(c2ccccc2)N(C)C)cc1F (centres undefined) | 1 | 0 | -4 | 0 | /
COc1cc2c(cc1OC)CN(CC(=O)Nc1ccccc1SC)CC2 | 0 | / | 0 | 43* | 1
COC(=O)[C@@H]1CCCN1C(=O)CCc1nnc(C2CCCCC2)o1 | -1 | -5 | -1 | 0 | /
Cc1ccc(S(=O)(=O)N2CCN(C(=O)c3cccs3)CC2)c(C)c1 | -6 | -5 | -3 | / | 1
CCCN1[C@@H]2c3ccc(-c4cccnc4)c(=O)n3C[C@@H]2[C@@H](CO)[C@@H]1C(=O)NC1CCCC1 | 4 | / | 3 | / | 0
C[C@@H]1CN([C@@H](C)CO)C(=O)c2cccc(NC(=O)C3CCOCC3)c2O[C@@H]1CN(C)Cc1ccc(C(F)(F)F)cc1 | -1 | 2[16.7 µM] | -1 | 0 | -8
Cc1cccc(N2CCN(C(=O)COc3ccc4c(C)cc(=O)oc4c3C)CC2)c1C | -2 | 4 | 19* | 0 | 1
C[C@H](CO)N1C[C@H](C)[C@@H](CN(C)C)Oc2cc(C#Cc3ccccc3F)ccc2S1(=O)=O | 16 | 10[16.7 µM] | 4 | -1 | 104*
CC(C)NC(=O)N(C)C[C@H]1OCCCC[C@H](C)Oc2ccc(NC(=O)c3ccccc3)cc2C(=O)N([C@@H](C)CO)C[C@@H]1C | 0 | -8[16.7 µM] | 5 | 0 | 1
CN=c1scc(-c2cccs2)n1/N=C/c1ccc(O)c(O)c1O | -6 | / | 3 | 43* | /
Cc1noc(C)c1NC(=O)N(C)C[C@@H]1Oc2ccc(NC(=O)c3ccncc3)cc2C(=O)N([C@H](C)CO)C[C@@H]1C | 11 | 8[16.7 µM] | 0 | 0 | 421*
Cc1cccc(S(=O)(=O)N[C@H]2CC[C@H](CCNC(=O)CCN3CCCCC3)O[C@H]2CO)c1 | 6 | / | -2 | 0 | 0
Cc1ccc(S(=O)(=O)NC(=NCC(=O)O)c2ccc(F)cc2)cc1 | / | -8 | / | / | /
CC(=O)N(C)C[C@@H]1Oc2cc(-c3cncnc3)ccc2S(=O)(=O)N([C@H](C)CO)C[C@H]1C | 15 | -5[16.7 µM] | 0 | 0 | 1
NS(=O)(=O)c1ccc(CCNC(=O)c2cc(-c3ccco3)nc3ccccc23)cc1 | -8 | / | -15 | 6.2* | /
O=C(O)C[C@H]1CC[C@@H](NC(=O)CCN2CCCCC2)[C@@H](CO)O1 | 7 | / | 5 | / | 0
N/C(=N\OC(=O)c1cc(-c2ccccc2)nc2ccccc12)c1ccccn1 | -5 | / | -1 | 43* | /
Nc1ccc(CSc2ccccc2)cc1 | -7 | -11 | 1 | 43* | 0
Cc1ccccc1OCC(O)CN1CCN(CC(O)COc2ccccc2C)CC1 (centres undefined) | 6 | / | 30* | 0 | 4
